# Results as given in ChEMBL document CHEMBL1949577, “Design, synthesis and biological evaluation of novel (E)-α-benzylsulfonyl chalcone derivatives as potential BRAF inhibitors” (Eur J Med Chem, 2012).
# Assays:
# [1] = Inhibition of mouse full length GST-tagged B-Raf V600E mutant-mediated human MEK1 phosphorylation after 1 hr preincubation
# [2] = biological target: Serine/threonine-protein kinase B-raf (Homo sapiens, UniProt P15056, V600E); assay: Inhibition of B-Raf V600E mutant-mediated ERK phosphorylation in human WM266.4 cells by ELISA; type: cell-based
# Procedure, shortened: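 Phospho-ERK1/2 levels in WM266.4 melanoma cells were measured with an ELISA kit, run as the manufacturer instructs.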
# [3] = Growth inhibition of human WM266.4 cells expressing B-Raf V600E mutant after 24 hrs by MTT assay; type: functional; conditions: WM 266-4, 24 h
# Procedure, shortened: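 MTT growth assay. Cells were plated, then returned to the incubator for 24 h to reattach before treatment. Compounds were made up at 20 mM in DMSO (stock), diluted in culture medium to […], and tested over 10 threefold serial dilutions. GI50 was reported from three separate experiments, or from two for some entries.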
# Sequence of Serine/threonine-protein kinase B-raf (P15056 2-766 V600E limits assumed): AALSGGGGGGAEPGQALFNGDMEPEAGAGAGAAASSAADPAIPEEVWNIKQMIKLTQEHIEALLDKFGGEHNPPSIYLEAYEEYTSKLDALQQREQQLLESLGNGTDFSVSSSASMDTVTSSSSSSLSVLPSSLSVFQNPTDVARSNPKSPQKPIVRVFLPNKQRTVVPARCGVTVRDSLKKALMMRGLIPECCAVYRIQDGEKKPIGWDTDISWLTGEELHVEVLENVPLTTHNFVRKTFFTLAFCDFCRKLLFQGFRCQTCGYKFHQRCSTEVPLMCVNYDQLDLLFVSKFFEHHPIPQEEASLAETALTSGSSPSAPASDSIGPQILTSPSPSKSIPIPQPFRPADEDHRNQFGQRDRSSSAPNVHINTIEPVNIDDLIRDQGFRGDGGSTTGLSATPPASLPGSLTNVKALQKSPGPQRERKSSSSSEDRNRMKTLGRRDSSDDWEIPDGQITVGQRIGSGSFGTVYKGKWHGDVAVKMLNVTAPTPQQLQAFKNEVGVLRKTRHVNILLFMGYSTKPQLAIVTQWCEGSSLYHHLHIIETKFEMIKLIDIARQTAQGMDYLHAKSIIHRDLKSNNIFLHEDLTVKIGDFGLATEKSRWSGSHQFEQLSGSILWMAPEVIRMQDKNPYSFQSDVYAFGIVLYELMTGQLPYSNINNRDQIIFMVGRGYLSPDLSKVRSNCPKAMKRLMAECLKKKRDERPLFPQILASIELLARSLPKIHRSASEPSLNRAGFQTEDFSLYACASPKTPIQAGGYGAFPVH
SMILES,IC50 [1] [µM],IC50 [2] [µM],GI50 [3] [µM]
O=C1c2ccccc2SC(c2cc(Br)ccc2O)N1c1ccc(C(F)(F)F)cc1 (centres undefined),> 25,–,–
O=C(/C(=C\c1ccc([N+](=O)[O-])cc1)S(=O)(=O)Cc1ccccc1)c1ccc(Cl)cc1,–,1.23,–
Cc1ccc(N(Cc2cc(Cl)cc(Cl)c2O)CN(N=O)c2ccccc2)cc1,8.61,–,–
O=C(/C(=C\c1ccc(F)cc1)S(=O)(=O)Cc1ccccc1)c1ccc(Cl)cc1,–,1.78,–
Cc1ccc(N2C(=O)c3ccccc3SC2c2cc(Br)ccc2O)cc1 (centres undefined),> 25,–,–
O=c1cc(-c2ccc3c(c2)OCCO3)oc2cc(CCCN3CCCC3)cc(O)c12,10.6,–,–
O=C(/C(=C\c1ccc([N+](=O)[O-])cc1)S(=O)(=O)Cc1ccccc1)c1ccccc1,–,1.37,–
CNC(=O)c1cc(Oc2ccc(NC(=O)Nc3ccc(Cl)c(C(F)(F)F)c3)cc2)ccn1 [SORAFENIB],0.06,–,8.3
